Measurements as given in ChEMBL document CHEMBL2086275, “Docking studies, synthesis, characterization of some novel oxazine substituted 9-anilinoacridine derivatives and evaluation for their antioxidant and anticancer activities as topoisomerase II inhibitors” (Eur J Med Chem, 2012).
Values after ≈ are worked out from the molar mass of the structure shown.

Columns and labels:
Assay type in all cases: functional
[1] = Antioxidant activity assessed as hydrogen peroxide radical scavenging activity
[2] = Antioxidant activity assessed as inhibition of superoxide radical-induced NBT reduction by alkaline DMSO method
[3] = Antitumor activity against mouse DLA cells after 3 hrs by trypan blue dye exclusion assay
Outline: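 DLA cells were grown in the peritoneal cavity of albino mice (25-30 g) by i.p. injection of 1×10^6 cells/mL. Cells were harvested on day 15, washed three times in HBSS and adjusted to 2×10^6 cells/mL. Cells were exposed to graded drug concentrations in PBS (1:1 volume) for 3 h at 37 °C, 5% CO2. Viability was counted by haemocytometer after 1:1 mixing with 0.4% trypan blue, and % inhibition and CTC50 were calculated.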

Row | Compound | IC50 [1] | IC50 [2] | CC50 [3]
1 | O=C(/C=C/c1ccc(Cl)cc1Cl)c1ccc(Nc2c3ccccc3nc3ccccc23)cc1 | > 1000 mg/L | > 500 mg/L | –
2 | COc1ccc(/C=C/C(=O)c2ccc(Nc3c4ccccc4nc4ccccc34)cc2)cc1OC | > 1000 mg/L | > 500 mg/L | –
3 | NC1N=C(c2ccc(Cl)cc2Cl)C=C(c2ccc(Nc3c4ccccc4nc4ccccc34)cc2)O1 (configuration not stated) | 20.03 mg/L (≈ 39.2 µM) | 28.02 mg/L (≈ 54.8 µM) | 180 mg/L (≈ 352 µM)
4 | NC1N=C(c2ccccc2)C=C(c2ccc(Nc3c4ccccc4nc4ccccc34)cc2)O1 (configuration not stated) | 17.23 mg/L (≈ 38.9 µM) | 22.27 mg/L (≈ 50.3 µM) | 425 mg/L (≈ 960 µM)
5 | NC1N=C(c2ccc(Cl)cc2)C=C(c2ccc(Nc3c4ccccc4nc4ccccc34)cc2)O1 (configuration not stated) | 30.01 mg/L (≈ 62.9 µM) | 68.13 mg/L (≈ 143 µM) | 640 mg/L (≈ 1340 µM)
6 | NC1N=C(c2cccc(Cl)c2)C=C(c2ccc(Nc3c4ccccc4nc4ccccc34)cc2)O1 (configuration not stated) | 36.01 mg/L (≈ 75.5 µM) | 37.43 mg/L (≈ 78.5 µM) | 820 mg/L (≈ 1720 µM)
7 | NC1N=C(c2ccccc2Cl)C=C(c2ccc(Nc3c4ccccc4nc4ccccc34)cc2)O1 (configuration not stated) | 25.01 mg/L (≈ 52.4 µM) | 32.05 mg/L (≈ 67.2 µM) | 590 mg/L (≈ 1240 µM)
8 | NC1N=C(c2ccc([N+](=O)[O-])cc2)C=C(c2ccc(Nc3c4ccccc4nc4ccccc34)cc2)O1 (configuration not stated) | 24.03 mg/L (≈ 49.3 µM) | 47.5 mg/L (≈ 97.4 µM) | 725 mg/L (≈ 1490 µM)
9 | NC1N=C(c2cccc([N+](=O)[O-])c2)C=C(c2ccc(Nc3c4ccccc4nc4ccccc34)cc2)O1 (configuration not stated) | 12 mg/L (≈ 24.6 µM) | 29.03 mg/L (≈ 59.5 µM) | 600 mg/L (≈ 1230 µM)
10 | CC1=NC(N)OC(c2ccc(Nc3c4ccccc4nc4ccccc34)cc2)=C1 (configuration not stated) | 14.2 mg/L (≈ 37.3 µM) | 26.3 mg/L (≈ 69.1 µM) | 140 mg/L (≈ 368 µM)
11 | COc1cc(C2=NC(N)OC(c3ccc(Nc4c5ccccc5nc5ccccc45)cc3)=C2)ccc1O (configuration not stated) | 14.5 mg/L (≈ 29.7 µM) | 24.02 mg/L (≈ 49.2 µM) | 250 mg/L (≈ 512 µM)
12 | COc1ccc(C2=NC(N)OC(c3ccc(Nc4c5ccccc5nc5ccccc45)cc3)=C2)cc1OC (configuration not stated) | 18.06 mg/L (≈ 35.9 µM) | 28.01 mg/L (≈ 55.7 µM) | 190 mg/L (≈ 378 µM)
13 | O=C1O[C@H]([C@@H](O)CO)C(O)=C1O [ASCORBIC ACID] | 18.6 mg/L (≈ 106 µM) | 24.77 mg/L (≈ 141 µM) | –

Now from value to compound, other results behind:

Row | IC50 [1] | IC50 [2] | Compound | CC50 [3]
14 | > 1000 mg/L | > 500 mg/L | O=C(/C=C/c1cccc(Cl)c1)c1ccc(Nc2c3ccccc3nc3ccccc23)cc1 | –
15 | > 1000 mg/L | > 500 mg/L | O=C(/C=C/c1ccccc1Cl)c1ccc(Nc2c3ccccc3nc3ccccc23)cc1 | –
16 | > 1000 mg/L | > 500 mg/L | O=C(/C=C/c1ccc([N+](=O)[O-])cc1)c1ccc(Nc2c3ccccc3nc3ccccc23)cc1 | –
17 | > 1000 mg/L | > 500 mg/L | C/C=C/C(=O)c1ccc(Nc2c3ccccc3nc3ccccc23)cc1 | –
18 | > 1000 mg/L | > 500 mg/L | COc1cc(/C=C/C(=O)c2ccc(Nc3c4ccccc4nc4ccccc34)cc2)ccc1O | –
19 | > 1000 mg/L | > 500 mg/L | O=C(/C=C/c1ccccc1)c1ccc(Nc2c3ccccc3nc3ccccc23)cc1 | –
20 | > 1000 mg/L | > 500 mg/L | O=C(/C=C/c1cccc([N+](=O)[O-])c1)c1ccc(Nc2c3ccccc3nc3ccccc23)cc1 | –
21 | > 1000 mg/L | > 500 mg/L | O=C(/C=C/c1ccc(Cl)cc1)c1ccc(Nc2c3ccccc3nc3ccccc23)cc1 | –
